The values that follow come from publication PMC10958515 (ACS Chemical Neuroscience, 2024).

Molecules are shown by their SMILES. Where two headings read alike, the source gives them in different places. A value given as a limit tells only on which side of the number the result lay.

One experiment has as its system seizures. As to conditions: cited from earlier work.
For a further experiment, the target named is hNaV1.1 (Homo sapiens, UniProt P35498). Description: Qube automated patch-clamp, NaV subtype inhibition. It counts as cell-based.
Experiment [1] addresses T1, NaV1.6 (Homo sapiens, UniProt Q9UQD0). Description: Steady-state and use-dependent inhibition. Type of experiment: cell-based. As to conditions: V0.5 holding potential.
The target in the next experiment is hNaV1.5 (Homo sapiens, UniProt Q14524). Description: Qube automated patch-clamp, NaV subtype inhibition. Type of experiment: cell-based.
Another experiment addresses hNaV1.2 (Homo sapiens, UniProt Q99250). Description: Qube automated patch-clamp, NaV subtype inhibition. It counts as cell-based. Background: In patch-clamp work, channel activity is measured electrically.
The subject of a further experiment is NaV. The settings on record: cited from earlier work.
The target of experiment [2] is T1, NaV1.6. Description: Recovery from inactivation in presence of compound. Type of experiment: cell-based. In short, it runs like this: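 Human NaV1.6 cells on an automated planar patch-clamp platform at 27 °C. From −120 mV, a 10 s prepulse to 0 mV is followed by a 0 mV test pulse at varying intervals. Mean normalized recovery in compound is fitted biexponentially, and the slow time constant is plotted against concentration. The fraction recovered at 1.7 s quantifies the concentration dependence.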

[3] abbreviates: IC50 for steady-state inhibition (P1), first pulse.

As a reminder, the IC50 is the concentration needed to halve the response being measured.

T1 sequence (Q9UQD0 whole entry): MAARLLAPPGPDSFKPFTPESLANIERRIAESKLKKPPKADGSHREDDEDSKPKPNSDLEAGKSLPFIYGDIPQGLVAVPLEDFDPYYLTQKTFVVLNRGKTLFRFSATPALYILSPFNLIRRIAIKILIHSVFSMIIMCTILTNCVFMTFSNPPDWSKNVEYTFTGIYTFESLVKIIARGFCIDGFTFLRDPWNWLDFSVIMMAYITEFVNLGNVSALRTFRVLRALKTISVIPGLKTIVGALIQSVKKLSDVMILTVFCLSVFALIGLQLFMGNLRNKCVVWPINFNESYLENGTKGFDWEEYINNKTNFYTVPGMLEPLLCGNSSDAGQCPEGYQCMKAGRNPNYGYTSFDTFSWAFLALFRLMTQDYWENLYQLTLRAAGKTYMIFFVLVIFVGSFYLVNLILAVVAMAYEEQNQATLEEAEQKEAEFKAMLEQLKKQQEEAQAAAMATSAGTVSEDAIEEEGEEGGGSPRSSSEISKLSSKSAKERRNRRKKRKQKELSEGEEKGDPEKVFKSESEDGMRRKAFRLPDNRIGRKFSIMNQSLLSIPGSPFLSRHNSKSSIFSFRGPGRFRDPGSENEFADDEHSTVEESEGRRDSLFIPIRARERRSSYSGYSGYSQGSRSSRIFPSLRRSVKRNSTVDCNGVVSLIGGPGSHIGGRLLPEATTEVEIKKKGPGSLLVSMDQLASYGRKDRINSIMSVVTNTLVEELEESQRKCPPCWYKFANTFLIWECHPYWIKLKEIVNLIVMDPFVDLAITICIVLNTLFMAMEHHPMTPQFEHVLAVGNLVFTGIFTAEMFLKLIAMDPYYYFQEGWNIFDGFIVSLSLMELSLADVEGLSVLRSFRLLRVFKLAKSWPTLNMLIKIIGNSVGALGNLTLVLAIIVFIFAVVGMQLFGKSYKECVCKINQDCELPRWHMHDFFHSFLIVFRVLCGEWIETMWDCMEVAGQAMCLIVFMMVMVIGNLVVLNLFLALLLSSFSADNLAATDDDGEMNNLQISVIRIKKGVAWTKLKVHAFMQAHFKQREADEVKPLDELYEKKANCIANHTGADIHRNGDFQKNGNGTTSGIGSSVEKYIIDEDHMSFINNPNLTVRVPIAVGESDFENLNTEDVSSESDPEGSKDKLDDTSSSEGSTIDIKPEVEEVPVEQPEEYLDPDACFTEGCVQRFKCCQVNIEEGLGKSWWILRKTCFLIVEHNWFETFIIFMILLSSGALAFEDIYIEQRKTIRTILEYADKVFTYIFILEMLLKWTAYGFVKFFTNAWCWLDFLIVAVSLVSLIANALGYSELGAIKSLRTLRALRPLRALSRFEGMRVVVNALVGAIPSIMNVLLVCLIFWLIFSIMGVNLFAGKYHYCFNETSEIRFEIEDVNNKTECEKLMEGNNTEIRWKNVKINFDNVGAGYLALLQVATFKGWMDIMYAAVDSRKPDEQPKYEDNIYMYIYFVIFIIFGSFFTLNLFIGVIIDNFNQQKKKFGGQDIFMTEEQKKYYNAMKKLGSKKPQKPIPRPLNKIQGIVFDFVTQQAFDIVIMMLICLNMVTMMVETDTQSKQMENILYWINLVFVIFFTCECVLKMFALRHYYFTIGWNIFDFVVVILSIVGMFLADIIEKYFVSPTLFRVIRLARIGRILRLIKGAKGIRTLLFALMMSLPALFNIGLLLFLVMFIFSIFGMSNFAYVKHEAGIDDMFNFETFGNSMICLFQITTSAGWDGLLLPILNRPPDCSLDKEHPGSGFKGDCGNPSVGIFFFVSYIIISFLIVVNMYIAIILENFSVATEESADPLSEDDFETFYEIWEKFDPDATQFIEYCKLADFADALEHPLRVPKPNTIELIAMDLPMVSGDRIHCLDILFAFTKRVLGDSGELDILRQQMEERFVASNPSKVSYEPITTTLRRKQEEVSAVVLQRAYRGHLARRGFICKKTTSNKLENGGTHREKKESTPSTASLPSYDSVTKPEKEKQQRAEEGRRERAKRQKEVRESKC
T1 sequence (Q92913 1-192 isoform Q92913-2 partner): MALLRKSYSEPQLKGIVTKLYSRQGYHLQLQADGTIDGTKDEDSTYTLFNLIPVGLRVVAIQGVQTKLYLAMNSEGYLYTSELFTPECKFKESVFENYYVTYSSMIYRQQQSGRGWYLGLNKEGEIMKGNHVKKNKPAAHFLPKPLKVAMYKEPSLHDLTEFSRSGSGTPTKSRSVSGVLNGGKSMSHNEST
hNaV1.5, sequence (Q14524 whole entry): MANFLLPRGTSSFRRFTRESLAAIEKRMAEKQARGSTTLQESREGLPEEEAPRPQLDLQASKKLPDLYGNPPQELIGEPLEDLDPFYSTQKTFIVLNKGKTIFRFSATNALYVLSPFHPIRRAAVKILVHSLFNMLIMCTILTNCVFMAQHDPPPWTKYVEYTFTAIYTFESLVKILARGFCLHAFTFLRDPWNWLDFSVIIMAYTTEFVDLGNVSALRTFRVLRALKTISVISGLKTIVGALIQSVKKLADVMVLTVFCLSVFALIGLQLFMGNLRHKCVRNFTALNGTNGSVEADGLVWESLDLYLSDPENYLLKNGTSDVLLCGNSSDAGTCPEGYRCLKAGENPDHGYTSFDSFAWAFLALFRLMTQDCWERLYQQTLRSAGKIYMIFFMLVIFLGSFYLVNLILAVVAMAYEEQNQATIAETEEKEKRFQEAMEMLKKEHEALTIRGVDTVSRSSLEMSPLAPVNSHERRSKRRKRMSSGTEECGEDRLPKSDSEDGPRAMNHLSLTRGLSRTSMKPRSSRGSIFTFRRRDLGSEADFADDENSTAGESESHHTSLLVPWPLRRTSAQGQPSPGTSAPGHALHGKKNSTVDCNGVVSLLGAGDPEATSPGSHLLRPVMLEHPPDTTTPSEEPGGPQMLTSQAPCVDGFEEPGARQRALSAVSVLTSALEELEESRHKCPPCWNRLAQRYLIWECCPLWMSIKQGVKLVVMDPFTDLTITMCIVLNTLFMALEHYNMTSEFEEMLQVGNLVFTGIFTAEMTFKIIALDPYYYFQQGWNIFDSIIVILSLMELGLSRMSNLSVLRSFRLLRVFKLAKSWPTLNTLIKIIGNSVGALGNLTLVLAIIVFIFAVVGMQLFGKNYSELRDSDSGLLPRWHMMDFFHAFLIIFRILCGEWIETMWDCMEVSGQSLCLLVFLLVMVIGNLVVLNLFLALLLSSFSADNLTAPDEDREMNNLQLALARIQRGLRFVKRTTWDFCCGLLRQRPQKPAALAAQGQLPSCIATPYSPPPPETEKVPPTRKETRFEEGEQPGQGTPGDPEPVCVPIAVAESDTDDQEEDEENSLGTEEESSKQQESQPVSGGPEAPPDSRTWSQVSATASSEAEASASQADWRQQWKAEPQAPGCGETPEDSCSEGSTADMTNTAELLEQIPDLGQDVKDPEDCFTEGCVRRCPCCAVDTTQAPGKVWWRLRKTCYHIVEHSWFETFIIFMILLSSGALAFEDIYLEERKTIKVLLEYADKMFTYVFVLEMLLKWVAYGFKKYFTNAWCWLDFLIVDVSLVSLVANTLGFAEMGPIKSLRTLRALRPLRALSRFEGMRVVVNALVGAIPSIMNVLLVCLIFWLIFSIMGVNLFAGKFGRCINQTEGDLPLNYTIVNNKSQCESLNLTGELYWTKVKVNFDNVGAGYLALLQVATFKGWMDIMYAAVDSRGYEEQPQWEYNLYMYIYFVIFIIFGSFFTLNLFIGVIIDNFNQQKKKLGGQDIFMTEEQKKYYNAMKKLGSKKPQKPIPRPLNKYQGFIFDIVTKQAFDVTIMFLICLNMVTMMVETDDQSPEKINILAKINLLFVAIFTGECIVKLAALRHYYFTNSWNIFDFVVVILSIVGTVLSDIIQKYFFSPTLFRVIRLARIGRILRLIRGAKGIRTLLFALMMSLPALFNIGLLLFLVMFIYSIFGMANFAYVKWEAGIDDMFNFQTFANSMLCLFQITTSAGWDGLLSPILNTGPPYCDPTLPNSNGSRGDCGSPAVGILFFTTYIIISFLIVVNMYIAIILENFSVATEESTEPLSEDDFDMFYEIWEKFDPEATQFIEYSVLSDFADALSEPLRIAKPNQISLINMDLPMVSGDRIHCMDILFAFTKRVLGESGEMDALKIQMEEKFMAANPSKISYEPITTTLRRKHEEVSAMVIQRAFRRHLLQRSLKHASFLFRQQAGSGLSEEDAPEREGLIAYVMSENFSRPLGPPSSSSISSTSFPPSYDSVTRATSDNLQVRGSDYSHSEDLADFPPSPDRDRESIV

Turning to `Cc1cc(S(=O)(=O)Nc2cscn2)c(F)cc1N(C)[C@H]1CCN(Cc2ccccc2)C1` [NBI-921352], in the experiment on seizures, the “efficacy in seizure models in vivo” value was “efficacious and have improved tolerability in rodent seizure models”.
As for `NC(=O)N1c2ccccc2C=Cc2ccccc21` [carbamazepine], the IC50 on hNaV1.1 stood at 39.3 µM; on NaV1.6 [1] (IC50 for UDB (P500), 500th pulse) it was 16.2 µM; against NaV1.6 [1] (setting [3]) it was 17 µM; against hNaV1.5 it was 41.1 µM; at hNaV1.2, 67.4 µM.
As for `COC[C@@H](NC(C)=O)C(=O)NCc1ccccc1` [lacosamide], the potency range with NaV is 10 to 100 µM.
Consider `Nc1nnc(-c2cccc(Cl)c2Cl)c(N)n1` [lamotrigine], for which, in the experiment with NaV, the potency range is 10 to 100 µM.
For the compound `O=C1NC(=O)C(c2ccccc2)(c2ccccc2)N1` [phenytoin], the IC50 against NaV1.6 [1] (setting [3]) came to 12.1 µM; on NaV1.6 [1] (read-out: IC50 for UDB (P500), 500th pulse) it was 6.8 µM; against hNaV1.5, 23.8 µM. In addition, the “time to fully equilibrate with the inactivated states” value on NaV1.6 [2] is listed as not above 10 s.
